This experiment deals with MT1-160p (Homo sapiens, UniProt P50281). As to the kind of experiment: Phage ELISA, apparent Kd of phage-displayed peptide with MT1-160p. Type of experiment: binding. Put shortly: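 MT1-160p (MT1-MMP residues 160–174) coated at 100 µg/ml in carbonate buffer pH 9.6, 4°C overnight, then blocked with 1% BSA/PBS. Selected phages bound 2 h at 37°C, then PBST washes. Mouse anti-M13 (1:1000) 1 h at 37°C, then HRP goat anti-mouse (1:2500). TMB 30 min at 37°C in the dark, stopped with 2 M H2SO4, A450. Coated wells without phage served as blanks.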

Peptide text beside a SMILES is read from it.

For `CC(C)C[C@H](NC(=O)[C@H](Cc1ccccc1)NC(=O)[C@@H](NC(=O)[C@H](CCCCN)NC(=O)[C@@H](NC(=O)[C@H](CC(N)=O)NC(=O)[C@H](Cc1c[nH]cn1)NC(=O)[C@H](CC(C)C)NC(=O)[C@H](Cc1c[nH]cn1)NC(=O)[C@H](CCCCN)NC(=O)[C@H](Cc1c[nH]c2ccccc12)NC(=O)[C@@H](N)Cc1c[nH]cn1)[C@@H](C)O)[C@@H](C)O)C(=O)O` [MT1-AF7p] (H-HWKHLHNTKTFL-OH), the Kd came to 0.075 nM.

(Values after article PMC3085951 (Journal of controlled release : official journal of the …, 2011).)
